Assay results as given in ChEMBL document CHEMBL3091371, “Cytotoxic and antibacterial marfuraquinocins from the deep South China Sea-derived Streptomyces niveus SCSIO 3406” (J Nat Prod, 2013).
Values after ≈ are worked out from the molar mass of the structure shown.

Assays:
Staphylococcus aureus [1] = assay: Antibacterial activity against methicillin-resistant Staphylococcus aureus clinical isolate shhs-A1 by broth microdilution method; format: functional
In short: (§1)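 Broth microdilution; MIC read as the lowest concentration giving complete growth inhibition in microdilution wells by unaided eye. Clinical isolates from Shanghai Huashan Hospital. Ampicillin and kanamycin as antibacterial controls. Results in μg/mL.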

Acinetobacter baumannii = assay: Antibacterial activity against Acinetobacter baumannii ATCC 19606 by broth microdilution method; format: functional
SF-268 = assay: Cytotoxicity against human SF268 cells after 72 hrs by SRB assay; format: functional, cell-based; conditions: SF-268, 72 h
In short: (§2)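 Human tumour lines are tested by sulforhodamine B (SRB) staining. Cisplatin (DDP) is the positive control. IC50 is reported in μM as mean ± deviation.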

Micrococcus luteus = assay: Antibacterial activity against Micrococcus luteus by broth microdilution method; format: functional
[2] = tested on: Staphylococcus epidermidis; assay: Antibacterial activity against methicillin-resistant Staphylococcus epidermidis clinical isolate shhs-E1 by broth microdilution method; format: functional; in short: as §1
MCF7 = assay: Cytotoxicity against human MCF7 cells after 72 hrs by SRB assay; format: functional, cell-based; conditions: MCF7, 72 h; in short: as §2
HepG2 = assay: Cytotoxicity against human HepG2 cells after 72 hrs by SRB assay; format: functional, cell-based; conditions: HepG2, 72 h; in short: as §2
[3] = Antibacterial activity against Aeromonas hydrophila ATCC 7966 by broth microdilution method; format: functional, Aeromonas hydrophila subsp. hydrophila ATCC 7966
Escherichia coli = assay: Antibacterial activity against Escherichia coli ATCC 25922 by broth microdilution method; format: functional
Staphylococcus aureus [4] = assay: Antibacterial activity against Staphylococcus aureus ATCC 29213 by broth microdilution method; format: functional
NCI-H460 = assay: Cytotoxicity against human NCI-H460 cells after 72 hrs by SRB assay; format: functional, cell-based; conditions: NCI-H460, 72 h; in short: as §2

For `C=C1CCCC(C)(C)C1CC[C@@]1(C)c2c(O)cc3c(c2O[C@@H]1C)C(=O)C=C(OC)C3=O` (some centres undefined), the MIC (Staphylococcus aureus [1]) was > 128 µg/mL, the MIC (Acinetobacter baumannii) was > 128 µg/mL and the IC50 (SF-268) was 26.7 µM. The MIC (Micrococcus luteus) was > 128 µg/mL, the MIC [2] was 64 µg/mL (≈ 151 µM) and the IC50 (MCF7) was 12.9 µM. The IC50 (HepG2) was 17.5 µM, the MIC [3] was 128 µg/mL (≈ 302 µM) and the MIC (Escherichia coli) was 128 µg/mL (≈ 302 µM). The MIC (Staphylococcus aureus [4]) was 8 µg/mL (≈ 18.8 µM) and the IC50 (NCI-H460) was 3.7 µM.
With `C=C1CCCC(C)(C)C1CC[C@@]1(C)c2c(O)cc3c(c2O[C@@H]1CO)C(=O)C=C(OC)C3=O` (some centres undefined) the MIC (Staphylococcus aureus [1]) was > 128 µg/mL, the MIC (Acinetobacter baumannii) was > 128 µg/mL and the IC50 (SF-268) was 17.9 µM. The MIC (Micrococcus luteus) was > 128 µg/mL, the MIC [2] was 8 µg/mL (≈ 18.2 µM) and the IC50 (MCF7) was 18.9 µM. The IC50 (HepG2) was 11.9 µM, the MIC [3] was 128 µg/mL (≈ 291 µM) and the MIC (Escherichia coli) was 128 µg/mL (≈ 291 µM). It also gave an MIC (Staphylococcus aureus [4]) of 8 µg/mL (≈ 18.2 µM) and an IC50 (NCI-H460) of 4.4 µM.
With `CC(C)=CCC/C(C)=C/COc1cccc2nc3c(O)cccc3nc12` the MIC (Staphylococcus aureus [1]) was > 128 µg/mL, the MIC (Acinetobacter baumannii) was > 128 µg/mL and the IC50 (SF-268) was 10.2 µM. The MIC (Micrococcus luteus) was > 128 µg/mL, the MIC [2] was 128 µg/mL (≈ 367 µM) and the IC50 (MCF7) was 16.8 µM. It also gave an IC50 (HepG2) of 22.3 µM, an MIC [3] of 64 µg/mL (≈ 184 µM) and an MIC (Escherichia coli) of 128 µg/mL (≈ 367 µM). The MIC (Staphylococcus aureus [4]) was 128 µg/mL (≈ 367 µM) and the IC50 (NCI-H460) was 68.9 µM.
With `NC[C@H]1O[C@H](O[C@H]2[C@H](O)[C@@H](O[C@H]3O[C@H](CO)[C@@H](O)[C@H](N)[C@H]3O)[C@H](N)C[C@@H]2N)[C@H](O)[C@@H](O)[C@@H]1O` [KANAMYCIN] the MIC (Staphylococcus aureus [1]) was 0.5 µg/mL (≈ 1.03 µM), the MIC (Acinetobacter baumannii) was 4 µg/mL (≈ 8.26 µM) and the MIC (Micrococcus luteus) was 0.5 µg/mL (≈ 1.03 µM). The MIC [2] was 128 µg/mL (≈ 264 µM), the MIC [3] was 0.5 µg/mL (≈ 1.03 µM) and the MIC (Escherichia coli) was 0.5 µg/mL (≈ 1.03 µM). It also gave an MIC (Staphylococcus aureus [4]) of 0.5 µg/mL (≈ 1.03 µM).
With `COc1cccc2nc3c(OC/C=C(\C)CCC=C(C)C)cccc3nc12` the MIC (Staphylococcus aureus [1]) was > 128 µg/mL, the MIC (Acinetobacter baumannii) was > 128 µg/mL and the IC50 (SF-268) was 30.4 µM. For the same molecule, the MIC (Micrococcus luteus) was > 128 µg/mL, the MIC [2] was 128 µg/mL (≈ 353 µM) and the IC50 (MCF7) was 21.9 µM. The IC50 (HepG2) was 52.7 µM, the MIC [3] was 128 µg/mL (≈ 353 µM) and the MIC (Escherichia coli) was 128 µg/mL (≈ 353 µM). The MIC (Staphylococcus aureus [4]) was 128 µg/mL (≈ 353 µM) and the IC50 (NCI-H460) was > 100 µM.
With `CC1(C)S[C@@H]2[C@H](NC(=O)[C@H](N)c3ccccc3)C(=O)N2[C@H]1C(=O)O` [AMPICILLIN] the MIC (Staphylococcus aureus [1]) was > 128 µg/mL, the MIC (Acinetobacter baumannii) was > 128 µg/mL and the MIC (Micrococcus luteus) was 2 µg/mL (≈ 5.72 µM). The MIC [2] was 2 µg/mL (≈ 5.72 µM), the MIC [3] was 128 µg/mL (≈ 366 µM) and the MIC (Staphylococcus aureus [4]) was 0.5 µg/mL (≈ 1.43 µM).
For `C=C1CCCC(C)(C)C1CC[C@]1(C)c2c(O)cc3c(c2O[C@@H]1CO)C(=O)C=C(OC)C3=O` (some centres undefined), the MIC (Staphylococcus aureus [1]) was > 128 µg/mL, the MIC (Acinetobacter baumannii) was > 128 µg/mL and the IC50 (SF-268) was 18.3 µM. The MIC (Micrococcus luteus) was > 128 µg/mL, the MIC [2] was 8 µg/mL (≈ 18.2 µM) and the IC50 (MCF7) was 14.8 µM. The IC50 (HepG2) was 15.5 µM, the MIC [3] was 128 µg/mL (≈ 291 µM) and the MIC (Escherichia coli) was 128 µg/mL (≈ 291 µM). For the same molecule, the MIC (Staphylococcus aureus [4]) was 8 µg/mL (≈ 18.2 µM) and the IC50 (NCI-H460) was 8.8 µM.
For `C=C1CCCC(C)(C)C1CC[C@]1(C)c2c(O)cc3c(c2O[C@@H]1C)C(=O)C=C(OC)C3=O` (some centres undefined), the MIC (Staphylococcus aureus [1]) was > 128 µg/mL, the MIC (Acinetobacter baumannii) was > 128 µg/mL and the IC50 (SF-268) was 27.9 µM. For the same molecule, the MIC (Micrococcus luteus) was > 128 µg/mL, the MIC [2] was 32 µg/mL (≈ 75.4 µM) and the IC50 (MCF7) was 18.7 µM. It also gave an IC50 (HepG2) of 18.5 µM, an MIC [3] of 128 µg/mL (≈ 302 µM) and an MIC (Escherichia coli) of 128 µg/mL (≈ 302 µM). For the same molecule, the MIC (Staphylococcus aureus [4]) was 64 µg/mL (≈ 151 µM) and the IC50 (NCI-H460) was 18.8 µM.
